# Data from ChEMBL document CHEMBL1144257, “5-Chloroindoloyl glycine amide inhibitors of glycogen phosphorylase: synthesis, in vitro, in vivo, and X-ray crystallographic characterization” (Bioorg Med Chem Lett, 2005).
# System: SK-HEP1
# Experiment: Inhibitory concentration against human SK-Hep-1 cells (hepatoma cell line)
# Format: functional, cell-based
# Summary of the method: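 SK-HEP-1 cells carrying pre-labeled ¹⁴C-glycogen, with phosphorylase activated by forskolin. Glycogenolysis is the ¹⁴C-glycogen (dpm) difference between basal and forskolin-treated cells. Inhibition is expressed as percent of forskolin-induced glycogenolysis in DMSO controls. IC50 from a 6-point curve (0.1–30μM), triplicate points, mean of ≥2 independent experiments where repeated.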
row,SMILES,IC50 [µM]
1,O=C(NCC(=O)N(CCO)CC1CCCO1)c1cc2cc(Cl)ccc2[nH]1 (stereo not given),5.7
2,CN(CC1CC1)C(=O)CNC(=O)c1cc2cc(Cl)ccc2[nH]1,1.2
3,CN(C(=O)CNC(=O)c1cc2cc(Cl)ccc2[nH]1)C1CCC1,1
4,CC(CCO)N(C(=O)CNC(=O)c1cc2cc(Cl)ccc2[nH]1)C1CCCC1 (stereo not given),1.4
5,O=C(NCC(=O)N(CCO)C1CCSC1)c1cc2cc(Cl)ccc2[nH]1 (stereo not given),5
6,CN(C(=O)CNC(=O)c1cc2cc(Cl)ccc2[nH]1)C1CCN(C=O)C1 (stereo not given),19
7,O=C(NCC(=O)N(CCO)Cc1ncc[nH]1)c1cc2cc(Cl)ccc2[nH]1,14
8,O=C(NCC(=O)N(CCO)C1CCCCCCCCCCC1)c1cc2cc(Cl)ccc2[nH]1,> 30
9,CN(C(=O)CNC(=O)c1cc2cc(Cl)ccc2[nH]1)c1ccccc1,7.1
10,O=C(NCC(=O)N(CCO)Cc1ccccc1)c1cc2cc(Cl)ccc2[nH]1,2.5
11,O=C(NCC(=O)N(CCO)C1CCCCCCCCC1)c1cc2cc(Cl)ccc2[nH]1,> 30
12,O=C(NCC(=O)N(CCO)C1CCS(=O)(=O)CC1)c1cc2cc(Cl)ccc2[nH]1,> 30
13,CN(CCO)C(=O)CNC(=O)c1cc2cc(Cl)ccc2[nH]1,4
14,CCCCN(C(=O)CNC(=O)c1cc2cc(Cl)ccc2[nH]1)C1CCCC1,9.4
15,O=C(NCC(=O)N(C(CO)CO)C1CCCC1)c1cc2cc(Cl)ccc2[nH]1,9.4
16,O=C(NCC(=O)N(CCO)C1CC1)c1cc2cc(Cl)ccc2[nH]1,4.6
17,CC(O)CN(C(=O)CNC(=O)c1cc2cc(Cl)ccc2[nH]1)C1CCCC1 (stereo not given),1.3
18,O=C(NCC(=O)N(CCO)C1CCCCCCC1)c1cc2cc(Cl)ccc2[nH]1,12
19,CN(C(=O)CNC(=O)c1cc2cc(Cl)ccc2[nH]1)c1ccccn1,9.9
20,C=CCN(C(=O)CNC(=O)c1cc2cc(Cl)ccc2[nH]1)C1CCCC1,0.9

row,SMILES,IC50 [µM]
1,N#CCCN(C(=O)CNC(=O)c1cc2cc(Cl)ccc2[nH]1)C1CCCC1,0.75
2,O=C(O)CN(C(=O)CNC(=O)c1cc2cc(Cl)ccc2[nH]1)C1CCCC1,> 10
3,CN(C(=O)CNC(=O)c1cc2cc(Cl)ccc2[nH]1)c1cccnc1,1.7
4,O=C(NCC(=O)N(CCO)C1CCOC1)c1cc2cc(Cl)ccc2[nH]1 (stereo not given),1.8
5,COCC(O)CN(C(=O)CNC(=O)c1cc2cc(Cl)ccc2[nH]1)C1CCCC1 (stereo not given),0.87
6,O=C(NCC(=O)N(CCO)C1CCc2ccccc21)c1cc2cc(Cl)ccc2[nH]1 (stereo not given),1.8
7,O=C(NCC(=O)N(CCO)C1CCCCCCCC1)c1cc2cc(Cl)ccc2[nH]1,28
8,CC(C)CN(C)C(=O)CNC(=O)c1cc2cc(Cl)ccc2[nH]1,0.62
9,CCCCN(C)C(=O)CNC(=O)c1cc2cc(Cl)ccc2[nH]1,1.4
10,CC(C)(C)N(CCO)C(=O)CNC(=O)c1cc2cc(Cl)ccc2[nH]1,6.7
11,CCOC(=O)CN(C(=O)CNC(=O)c1cc2cc(Cl)ccc2[nH]1)C1CCCC1,5.2
12,CN(C(=O)CNC(=O)c1cc2cc(Cl)ccc2[nH]1)C1CCOCC1,3.4
13,NC(CO)CN(C(=O)CNC(=O)c1cc2cc(Cl)ccc2[nH]1)C1CCCC1 (stereo not given),8.3
14,CCN(C(=O)CNC(=O)c1cc2cc(Cl)ccc2[nH]1)C1CCCC1,0.41
15,CN(C(=O)CNC(=O)c1cc2cc(Cl)ccc2[nH]1)C1CCCCCC1,> 10
16,CN(C)C(=O)CN(C(=O)CNC(=O)c1cc2cc(Cl)ccc2[nH]1)C1CCCC1,13
17,O=C(NCC(=O)N(CCO)C1CCCCCC1)c1cc2cc(Cl)ccc2[nH]1,2.3
18,O=C(NCC(=O)N(CCO)Cc1ccco1)c1cc2cc(Cl)ccc2[nH]1,1.5
19,CN(C(=O)CNC(=O)c1cc2cc(Cl)ccc2[nH]1)C1CCS(=O)(=O)C1 (stereo not given),2

# Molecular target: T1, Glycogen phosphorylase, liver form (Homo sapiens, UniProt P06737)
# T1 sequence (P06737 whole entry): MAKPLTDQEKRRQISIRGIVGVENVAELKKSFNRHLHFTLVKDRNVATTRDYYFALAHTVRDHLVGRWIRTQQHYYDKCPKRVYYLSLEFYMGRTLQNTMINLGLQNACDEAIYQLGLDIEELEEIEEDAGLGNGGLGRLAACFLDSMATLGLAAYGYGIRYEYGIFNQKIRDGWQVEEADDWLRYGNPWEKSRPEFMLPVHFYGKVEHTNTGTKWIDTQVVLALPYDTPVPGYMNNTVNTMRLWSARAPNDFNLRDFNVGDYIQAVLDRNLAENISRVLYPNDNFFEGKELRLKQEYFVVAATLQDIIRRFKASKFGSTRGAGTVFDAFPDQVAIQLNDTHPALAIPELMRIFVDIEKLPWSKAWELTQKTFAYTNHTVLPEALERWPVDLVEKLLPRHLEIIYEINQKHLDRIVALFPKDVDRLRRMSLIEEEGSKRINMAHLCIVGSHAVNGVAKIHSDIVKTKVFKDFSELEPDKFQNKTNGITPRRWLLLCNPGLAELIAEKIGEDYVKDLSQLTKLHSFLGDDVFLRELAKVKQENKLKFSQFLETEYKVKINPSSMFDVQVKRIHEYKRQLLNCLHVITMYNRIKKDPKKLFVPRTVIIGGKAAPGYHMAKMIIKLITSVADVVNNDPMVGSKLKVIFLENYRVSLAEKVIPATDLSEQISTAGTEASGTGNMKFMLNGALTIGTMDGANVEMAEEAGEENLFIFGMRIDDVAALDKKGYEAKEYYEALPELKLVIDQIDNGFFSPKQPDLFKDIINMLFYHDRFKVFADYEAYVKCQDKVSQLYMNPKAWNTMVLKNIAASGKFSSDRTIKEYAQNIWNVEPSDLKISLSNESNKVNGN
# Experiment: Inhibitory concentration against glycogen phosphorylase
row,SMILES,IC50 [µM]
1,O=C(NCC(=O)N(CCO)CC1CCCO1)c1cc2cc(Cl)ccc2[nH]1 (stereo not given),0.55
2,O=C(NCC(=O)N(CCO)Cc1cccnc1)c1cc2cc(Cl)ccc2[nH]1,1.1
3,NCCN(C(=O)CNC(=O)c1cc2cc(Cl)ccc2[nH]1)C1CCCC1,1.6
4,O=C(NCC(=O)N(CCN1CCOCC1)C1CCCC1)c1cc2cc(Cl)ccc2[nH]1,1.5
5,CN(CC1CC1)C(=O)CNC(=O)c1cc2cc(Cl)ccc2[nH]1,0.47
6,CN(C(=O)CNC(=O)c1cc2cc(Cl)ccc2[nH]1)C1CCC1,0.17
7,CC(CCO)N(C(=O)CNC(=O)c1cc2cc(Cl)ccc2[nH]1)C1CCCC1 (stereo not given),0.21
8,O=C(NCC(=O)N(CCO)C1CCSC1)c1cc2cc(Cl)ccc2[nH]1 (stereo not given),0.34
9,CN(CCc1ccccc1)C(=O)CNC(=O)c1cc2cc(Cl)ccc2[nH]1,> 10
10,CN(C(=O)CNC(=O)c1cc2cc(Cl)ccc2[nH]1)C1CCN(C=O)C1 (stereo not given),0.25
11,O=C(NCC(=O)N(CCO)Cc1ncc[nH]1)c1cc2cc(Cl)ccc2[nH]1,0.43
12,CN(C(=O)CNC(=O)c1cc2cc(Cl)ccc2[nH]1)C1CCC(O)CC1 (stereo not given),2.1
13,O=C(NCC(=O)N(CCO)C1CCCCCCCCCCC1)c1cc2cc(Cl)ccc2[nH]1,0.95
14,O=C(NCC(=O)N(CCOCc1ccccc1)C1CCCC1)c1cc2cc(Cl)ccc2[nH]1,1.6
15,CN(C(=O)CNC(=O)c1cc2cc(Cl)ccc2[nH]1)c1ccccc1,0.21
16,O=C(NCC(=O)N(CCO)Cc1ccccc1)c1cc2cc(Cl)ccc2[nH]1,0.32
17,O=C(NCC(=O)N(CCO)C1CCCCCCCCC1)c1cc2cc(Cl)ccc2[nH]1,0.21
18,CN(C(=O)CNC(=O)c1cc2cc(Cl)ccc2[nH]1)C1CC1,0.67
19,CN1CCC(N(C)C(=O)CNC(=O)c2cc3cc(Cl)ccc3[nH]2)C1 (stereo not given),9.6
20,O=C(NCC(=O)N(CCO)C1CCS(=O)(=O)CC1)c1cc2cc(Cl)ccc2[nH]1,0.012
21,CN(CCO)C(=O)CNC(=O)c1cc2cc(Cl)ccc2[nH]1,0.57
22,CCCCN(C(=O)CNC(=O)c1cc2cc(Cl)ccc2[nH]1)C1CCCC1,0.082

row,SMILES,IC50 [µM]
1,O=C(NCC(=O)N(C(CO)CO)C1CCCC1)c1cc2cc(Cl)ccc2[nH]1,0.35
2,CN(Cc1ccncc1)C(=O)CNC(=O)c1cc2cc(Cl)ccc2[nH]1,1.6
3,CC(C)OCCN(C(=O)CNC(=O)c1cc2cc(Cl)ccc2[nH]1)C1CCCC1,1.1
4,O=C(NCC(=O)N(CCO)C1CC1)c1cc2cc(Cl)ccc2[nH]1,0.2
5,CN(C)CCCN(C(=O)CNC(=O)c1cc2cc(Cl)ccc2[nH]1)C1CCCC1,5
6,CC(O)CN(C(=O)CNC(=O)c1cc2cc(Cl)ccc2[nH]1)C1CCCC1 (stereo not given),0.016
7,NC(=O)CN(C(=O)CNC(=O)c1cc2cc(Cl)ccc2[nH]1)C1CCCC1,4.6
8,NCCCN(C(=O)CNC(=O)c1cc2cc(Cl)ccc2[nH]1)C1CCCC1,3
9,O=C(NCC(=O)N(CCCCO)C1CCCC1)c1cc2cc(Cl)ccc2[nH]1,3.9
10,CCCN(C(=O)CNC(=O)c1cc2cc(Cl)ccc2[nH]1)C1CCCC1,0.34
11,O=C(NCC(=O)N(CCO)C1CCCCCCC1)c1cc2cc(Cl)ccc2[nH]1,0.032
12,CN(Cc1ccccn1)C(=O)CNC(=O)c1cc2cc(Cl)ccc2[nH]1,1.5
13,CN(C)CCN(C(=O)CNC(=O)c1cc2cc(Cl)ccc2[nH]1)C1CCCC1,9.7
14,CC(C)OCCCN(C(=O)CNC(=O)c1cc2cc(Cl)ccc2[nH]1)C1CCCC1,0.67
15,O=C(NCC(=O)N(C1CCCC1)C1CCCC1)c1cc2cc(Cl)ccc2[nH]1,0.66
16,CN(C(=O)CNC(=O)c1cc2cc(Cl)ccc2[nH]1)c1ccccn1,0.34
17,C=CCN(C(=O)CNC(=O)c1cc2cc(Cl)ccc2[nH]1)C1CCCC1,0.096
18,N#CCCN(C(=O)CNC(=O)c1cc2cc(Cl)ccc2[nH]1)C1CCCC1,0.14
19,O=C(O)CN(C(=O)CNC(=O)c1cc2cc(Cl)ccc2[nH]1)C1CCCC1,0.26
20,CN(C(=O)CNC(=O)c1cc2cc(Cl)ccc2[nH]1)c1cccnc1,0.33
21,COCCCN(C(=O)CNC(=O)c1cc2cc(Cl)ccc2[nH]1)C1CCCC1,0.37
22,O=C(NCC(=O)N(CCO)C1CCOC1)c1cc2cc(Cl)ccc2[nH]1 (stereo not given),0.055

row,SMILES,IC50 [µM]
1,COCC(O)CN(C(=O)CNC(=O)c1cc2cc(Cl)ccc2[nH]1)C1CCCC1 (stereo not given),0.1
2,O=C(NCC(=O)N(CCO)C1CCc2ccccc21)c1cc2cc(Cl)ccc2[nH]1 (stereo not given),0.049
3,O=C(NCC(=O)N(CCO)C1CCCCCCCC1)c1cc2cc(Cl)ccc2[nH]1,0.082
4,CC(C)CN(C)C(=O)CNC(=O)c1cc2cc(Cl)ccc2[nH]1,0.23
5,COCC(N)CN(C(=O)CNC(=O)c1cc2cc(Cl)ccc2[nH]1)C1CCCC1 (stereo not given),1.2
6,CN(C(=O)CNC(=O)c1cc2cc(Cl)ccc2[nH]1)C(C)(C)C,0.67
7,CN(C(=O)CNC(=O)c1cc2cc(Cl)ccc2[nH]1)C1CCN(C=O)CC1,8.4
8,CCCCN(C)C(=O)CNC(=O)c1cc2cc(Cl)ccc2[nH]1,0.15
9,CN(Cc1cccnc1)C(=O)CNC(=O)c1cc2cc(Cl)ccc2[nH]1,1.9
10,CN(CC(F)(F)F)C(=O)CNC(=O)c1cc2cc(Cl)ccc2[nH]1,1.9
11,CC(C)(C)N(CCO)C(=O)CNC(=O)c1cc2cc(Cl)ccc2[nH]1,0.29
12,CCOC(=O)CN(C(=O)CNC(=O)c1cc2cc(Cl)ccc2[nH]1)C1CCCC1,0.53
13,CN(C(=O)CNC(=O)c1cc2cc(Cl)ccc2[nH]1)C1CCOCC1,0.51
14,NC(CO)CN(C(=O)CNC(=O)c1cc2cc(Cl)ccc2[nH]1)C1CCCC1 (stereo not given),0.51
15,CC(C)OCC(O)CN(C(=O)CNC(=O)c1cc2cc(Cl)ccc2[nH]1)C1CCCC1 (stereo not given),0.93
16,CCN(C(=O)CNC(=O)c1cc2cc(Cl)ccc2[nH]1)C1CCCC1,0.21
17,CN(C(=O)CNC(=O)c1cc2cc(Cl)ccc2[nH]1)C1CCCCCC1,0.32
18,O=C(NCC(=O)N(CCO)C1CCS(=O)(=O)C1)c1cc2cc(Cl)ccc2[nH]1 (stereo not given),1.3
19,CN(C)C(=O)CN(C(=O)CNC(=O)c1cc2cc(Cl)ccc2[nH]1)C1CCCC1,0.41
20,O=C(NCC(=O)N(CCO)C1CCCCCC1)c1cc2cc(Cl)ccc2[nH]1,0.03
21,O=C(NCC(=O)N(CCO)Cc1ccco1)c1cc2cc(Cl)ccc2[nH]1,0.26
22,CN(C(=O)CNC(=O)c1cc2cc(Cl)ccc2[nH]1)C1CCS(=O)(=O)C1 (stereo not given),0.41
